In ChEMBL document CHEMBL4513216, “Probing the Open Global Health Chemical Diversity Library for Multistage-Active Starting Points for Next-Generation Antimalarials” (ACS Infect Dis, 2020):

Assay: Toxicity liver stage against HepG2, at 10uM
Format: cell-based
Set-up: test concentration 10 uM, cell line HepG2-A16-CD81EGFP
Conditions: human, HepG2-A16-CD81EGFP cells; read-out: INHIBITION
Outline: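 Uninfected HepG2-A16-CD81EGFP cells, 3 × 10^3 per well, 1536-well, plated on prespotted compound at 10 μM final, parasite-free screening media added to match infected plates; puromycin 10 μM positive, DMSO 0.5% negative; run in parallel with 48 h PbLuc assay at 37 °C, 5% CO2; viability by CellTiter-Glo luminescence, normalized to controls.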

Structure (SMILES) | cytotoxicity at 10 µM [%]
Clc1ccc(CN2CCOC[C@H](Oc3cccnc3)C2)cc1 | 6.12
OCCc1cc(CC2(NCc3ccc(C(F)(F)F)cc3)COC2)no1 | -4.41
O=C1N(Cc2ccccn2)C[C@H]2CN(C3CCOCC3)CCN12 | 7.94
COCCN1C[C@H]2CN(C(=O)c3ccc4c(c3)OCO4)CCN2C1=O | 13.7
Cc1[nH]c2nc(CNc3cccc(Cl)c3)nn2c(=O)c1C | 0.0924
CC(C)OCCCNC(=O)C1CC(=O)N(c2n[nH]c3cccc(F)c23)C1 (stereo unspecified) | -4.73
Cc1ncn(CCNC(=O)Nc2ccccc2)c(=O)c1C | -4.39
O=C(COc1ccc(-n2cccn2)nn1)NC1CCCCC1 | -1.03
COC(=O)N1CCC(CNS(=O)(=O)c2cnn(C)c2)CC1 | -9.03
COCCNC(=O)c1ccc2ccc(N3CCN(CC4CC4)CC3)n2c1 | 6.59
CN(C)CC(=O)N1CCC2(CC1)CN(Cc1cccnc1)C(=O)CO2 | -8.99
CC(=O)N1CCO[C@@H]2CN(S(=O)(=O)c3ccccc3F)C[C@@H]2C1 | 12.6
COCC1c2nnn(C)c2CCN1C(=O)Cc1ccc2c(c1)OCO2 (stereo unspecified) | 9.46
O=C1CC(c2ccc(C(=O)O)cc2)c2ncn(-c3ccc(F)cc3)c2N1 (stereo unspecified) | -3.67
CC(C)NC(=O)c1ccc2c(c1)nc1n2CCN(Cc2ccco2)C1 | 8.16
CC(=O)N1CCN(C(=O)c2sc(-c3ccccc3F)nc2C)CC1 | -3.3
O=C(Cn1cc(-c2ccccc2)ncc1=O)NC1CCCCC1 | -8.03
CC(=O)c1c(O)n(C)c2ccc(C)cc12 | 8.58
CC(C)[C@H](NC(=O)NC1CCS(=O)(=O)C1)C(=O)NCc1cccnc1 (stereo partly specified) | 5.47
O=C(Cn1ccc2c(Cl)cccc21)N[C@@H](C(=O)O)c1ccccc1 | 2.19
CCc1ccc(NC(=O)Nc2c(O)oc3ccccc3c2=O)cc1 | 5.95
Cc1ccc(C(=O)Nc2c(C(=O)N(C)C)nn(C)c2C)cc1 | 5.59
CCCc1nc(NCCCO)c2c(n1)c(C)nn2CC | 2.55

Structure (SMILES) | cytotoxicity at 10 µM [%]
CN(C)C(=O)c1cn[nH]c1C1CCCN1Cc1cncn1C (stereo unspecified) | -1.89
CC(C)c1cc(C(=O)N[C@@H]2CC[C@@H](Oc3ccccc3)[C@@H]2O)on1 | 2.27
Cc1c(S(=O)(=O)N2CCCCC2c2nnc(-c3cccs3)o2)cnn1C (stereo unspecified) | 3.22
CN(C)S(=O)(=O)N1CCC(c2c(C(N)=O)sc3ccccc23)C1 (stereo unspecified) | 4.83
CNc1nccnc1C1CN(C(=O)c2c[nH]cn2)CCO1 (stereo unspecified) | 3.4
O[C@@H]1CN(Cc2cnccn2)C[C@H]1Oc1ccccc1 | -29.5
Cc1ccnc(C2CCN(S(=O)(=O)c3cn(C)cn3)CC2)n1 | 3.24
CCc1ccccc1Nc1noc2c1CN(C(=O)CNC(C)=O)CC2 | -20.1
Cc1nc(C2CCCN2C(=O)Cc2ccc(F)cc2)nc(O)c1C (stereo unspecified) | -30.4
CC(C)CC(=O)Nc1ccccc1Oc1ccsc1C(=O)O | 6.2
O=C(NCCNC(=O)C1CC1)c1sccc1Br | 1.66
COc1ccccc1CN1CCCC(n2cccn2)C1 (stereo unspecified) | 2
CC(C)CN(CC(O)c1ccccc1)C(=O)Nc1nccs1 (stereo unspecified) | -1.96
CCN(CCCNC(=O)Nc1ccccc1C(C)C)S(C)(=O)=O | -0.132
COc1ccccc1CNC(=O)N1CCCC(CO)C1 (stereo unspecified) | 0.91
CC(NC(=O)NCC(C)(C)O)c1ccc(-c2cncnc2)cc1 (stereo unspecified) | 6.27
O=C(CN1C=Nc2ccccc2S1(=O)=O)NC1CCCCC1 | 4.75
CC(C)C(C(=O)NCC1CC1)n1cnc2cc(F)c(F)cc21 (stereo unspecified) | 3.26
Cc1occc1C(=O)NCC(=O)NCCOc1cccc(Cl)c1 | 0.0264
COc1ccc(CNC(=O)CNc2cc3c(cc2Cl)OCCO3)cc1 | -0.238
CNC(=O)NC(=O)CCN1CCCC1c1nc(C2CCCCC2)co1 (stereo unspecified) | 5.44
O=C(c1csc(-c2cccs2)n1)N1CCN2CCCCC2C1 (stereo unspecified) | -3.04
Cc1ccc2cc(C(=O)N3CCN(S(C)(=O)=O)CC3)[nH]c2c1 | -58.1

Structure (SMILES) | cytotoxicity at 10 µM [%]
CCN1CCN(C(=O)c2c[nH]c(C(C)C)n2)c2ccccc21 | 11.2
Cc1nc2n(n1)CCN(S(=O)(=O)c1ccc(Cl)cc1)C2 | 5.76
CN(Cc1nc2ccccc2c(=O)[nH]1)C1CC(=O)N(C2CC2)C1=O (stereo unspecified) | 4.09
Cc1ccc(F)c(S(=O)(=O)NCc2cccc(N3CCOC3=O)c2)c1 | 9.62
CN(Cc1ccco1)C(=O)CN1CCc2ccccc2C1 | -2.19
CCOc1cccc(CSC(C)c2nc(C)no2)n1 (stereo unspecified) | -22.6
COc1ccccc1CN(CC1CCCO1)C(=O)c1cc(C)n[nH]1 (stereo unspecified) | -2.28
N#Cc1ccc(SCCC(=O)N(Cc2cccnc2)C2CC2)cc1 | 12.3
CCc1nccn1CC(=O)Nc1cccc(C(=O)OC)c1 | -6.88
N#Cc1c(F)cccc1NCCCOCC1CCOCC1 | -1.25
COc1ncccc1C(=O)N1CCC(CNC(C)=O)CC1 | 3.17
CCc1nnc2n1CCN(Cc1csc(-c3ccsc3)n1)C2 | -17.5
Cc1c(NC(=O)NCC(C)N2CCOCC2)cccc1OC(F)F (stereo unspecified) | -2.88
N#Cc1c(N)nc2c(c1-c1cnc(N3CCCC3)nc1)COCC2 | 10.5
Cn1ccnc1CCC1CCCCN1Cc1nccn1C (stereo unspecified) | 8.13
O=C(O)c1cccc(C2CCCN(S(=O)(=O)C3CC3)C2)c1 (stereo unspecified) | 3.24
c1ccc(SCCN2CCN(CCn3cncn3)CC2)cc1 | -2.88
CC1(C)Cc2nc(C(C)(C)C)ncc2C(NC(=O)C2(N)CC2)C1 (stereo unspecified) | -2.49
COc1cccc(CCC2CCCN(C(C)=O)C2)c1 (stereo unspecified) | -15.9
O=C(C1CCCO1)N1CCC(n2cc(-c3ccc(F)cc3)nn2)CC1 (stereo unspecified) | -1.41
Cc1nc(NC(=O)N(C)Cc2ccoc2)nn1C | -6.03
Cc1cnn(CCC(=O)N2CCC3(CCC(=O)N(CC4CC4)C3)CC2)c1 | -2.62
CN(C)Cc1nnc(C2CCCN(c3nc(C(N)=O)cs3)C2)n1C (stereo unspecified) | 1.05

Structure (SMILES) | cytotoxicity at 10 µM [%]
CCNc1ccc(-c2ccnc3c2ccn3C)nn1 | -18.1
Cc1nccn1C1(C(=O)O)CCN(Cc2ccc3c(c2)OCCO3)CC1 | -1.53
CCn1c(N)nc2cc(C(=O)N(C)Cc3cc(C(C)(C)C)n[nH]3)cnc21 | 4.53
Fc1ccc(NC2CCCN(Cc3ccncc3)C2)cc1 (stereo unspecified) | 3.58
COc1ccccc1[C@@H]1CN(Cc2cc(C(C)(C)C)[nH]n2)C[C@H]1C(=O)O | 18.4
COc1ccccc1[C@@H]1CN(C(=O)c2csc(C)n2)C[C@H]1C(=O)O | 4.98
CC(=O)c1cn(CC(=O)NC(C(=O)O)C(C)C)c2ccccc12 (stereo unspecified) | 0.415
Cc1nc(CN2CCCC(NCc3cnn(C)c3)C2)no1 (stereo unspecified) | -2.53
CC(C)Cc1cc(NC(=O)c2cccnc2)n(C)n1 | -7.09
O=C(NCc1ccc(Cl)s1)NCc1nnc2n1CCCCC2 | -2.06
CCc1ncc2c(n1)CN(Cc1nc(-c3cccnc3)no1)CC2 | -1.62
CCn1cc(NC(=O)C2CCN(CC(=O)NC3CCCC3)CC2)cn1 | -6.52
Cc1nc(C)n(CC2CCCN(c3ccc(C#N)cn3)C2)n1 (stereo unspecified) | -9.67
CCc1nc(C)c(C(=O)NCCn2nc3ccccn3c2=O)s1 | -9.42
CN(C)CC1CN(Cc2nc(-c3ccccn3)no2)CCO1 (stereo unspecified) | -5.8
CC(NC(=O)NCCCN1CCCCCC1=O)c1nncn1C (stereo unspecified) | -0.734
O=C(COc1ccc2c(c1)CCC2)NS(=O)(=O)c1cccnc1 | -4.63
CC(C)c1noc(CN2CCN(CCO)CC2)n1 | -5.57
COC(=O)c1ccc(N2CCN(C(=O)c3cc(C)no3)C(C)C2)cc1 (stereo unspecified) | -0.192
CNC(=O)CCS(=O)(=O)Cc1cc(Cl)c2c(c1)OCCCO2 | -6.31
CCc1nc(CN(C(C)=O)C2CCN(Cc3ccccc3F)C2)no1 (stereo unspecified) | -12.3
COc1ccc(C2=CCN(C(=O)CN(C)S(C)(=O)=O)CC2)cc1 | -3.99
CC(=O)N1CCCN(C(=O)NCCc2ccc(Cl)s2)CC1 | -2.24

Structure (SMILES) | cytotoxicity at 10 µM [%]
CCCOc1cc(CNC(=O)Nc2cccnc2N2CCCC2)ccn1 | -2.06
c1coc(-c2noc(CN3CC(n4cccn4)C3)n2)c1 | 2.96
CN(C)C(=O)COCc1cncc2c1CCN(Cc1ccccn1)C2 | -2.51
NCC1CCC(c2c(C(=O)NCCO)sc3ccccc23)CC1 (stereo unspecified) | -11
Cc1ccc(N2CCc3c(CN(C)Cc4ccco4)cncc3C2)nn1 | -6.57
CCOCc1cnc2n1CCN(Cc1cccs1)C2C (stereo unspecified) | 11.3
CC(C)c1nn(C)c(N(C)C)c1CNCc1cscn1 | -5.54
Cc1nc(CN2CCC3(CCN(Cc4nccn4C)CC3)C2=O)cs1 | -1.43
Cc1cccc(CN2C(=O)CCC23CCN(c2ccccn2)CC3)n1 | 3.2
Cc1cccc(CN2C[C@@H](NC(=O)C3CC3)[C@H]3OCCC[C@H]32)n1 | 7.8
CC(=O)N1CC[C@@H]2CN(Cc3ccncc3)S(=O)(=O)[C@@H]2CC1 | 5.07
CCOCC1CN(C(=O)c2cnoc2C)Cc2cnn(C)c21 (stereo unspecified) | 0.384
Cc1ccc(CNC(C)c2ccc(N3CCN(C)CC3)c(F)c2)o1 (stereo unspecified) | -2.76
CN(C)C[C@@H]1CCC[C@@H]2CN(c3cccnc3)C[C@@H]21 | -11.9
Cc1nc(CN2C[C@@H](NC(=O)C3CCC3)[C@H]3COC[C@H]32)cs1 | 7.58
COCC1CC2(CCN(Cc3cccc(C#N)c3)CC2)CN1C(C)C (stereo unspecified) | 0.866
CC(C)N1C(=O)C2(CCN(C)CC2)c2cc(F)ccc21 | -110
CN1CC(=O)N(c2ccccc2)CC12CCN(CC1CCOCC1)C2 (stereo unspecified) | 4.22
CCn1cc(-n2cc3nc(N4CCC(O)CC4)[nH]cc-3c2=O)cn1 | 5.01
